# pIC50: −log10 of the molar value. Calls of active or inactive are those of the source. The calls are words filed in the database; no cut-off is given here.
# How the values were obtained:
# [1] = (§1) Inhibition of Mycobacterium tuberculosis His6-tagged MabA expressed in Escherichia coli BL21 (DE3) assessed as reduction in HBCoA formation using AcAcCoA as substrate preincubated for 30 mins followed by substrate and 100 uM NADPH addition and measured after 15 mins by LC-MS/MS analysis
# [2] = test system: Mycobacterium tuberculosis; assay: Antimycobacterial activity against GFP-tagged Mycobacterium tuberculosis H37Rv assessed as inhibition of microbial growth incubated for 5 days by fluorescence assay; assay type: functional; settings: 120 h
# In short: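 M. tuberculosis H37Rv expressing GFP, grown in 7H9 with 0.2% glycerol and 0.05% Tween80, diluted to OD600 0.02. Ten 3-fold dilutions from 300 μM to 15 nM, 0.3% DMSO. Incubated 5 days at 37 °C, fluorescence read at Ex/Em 485/535 nm. Two independent replicates. Rifampicin, isoniazid and ethionamide served as positive controls.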
# [3] = test system: Mycobacterium tuberculosis; assay: Binding affinity to Mycobacterium tuberculosis His6-tagged MabA expressed in Escherichia coli BL21 (DE3) at 100 uM by 19FNMR analysis
# [4] = test system: Mycobacterium tuberculosis; assay: Antimycobacterial activity against Mycobacterium tuberculosis H37Ra assessed as inhibition of microbial growth incubated for 4 weeks in culture medium at pH 6.8; assay type: functional; settings: 672 h
# [5] = test system: Mycobacterium tuberculosis; assay: as §1, with “formation at 1 mM” for “formation”, “for 10 to” for “for”, “and” for “and 100 uM”, “analysis relative to control” for “analysis”; settings: time 10-45 min
# In short: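 Single-point screen of His6-MabA purified by Ni2+-affinity. Compound at 1 mM was preincubated 10 or 30 min at 23 °C with 400 nM enzyme in 100 mM Hepes pH 7. Reaction ran 15 min with 50 µM AcAcCoA and 50 µM NADPH in 1% DMSO, then was stopped with 1% TFA containing 5 µM butyryl-CoA internal standard. HBCoA/BCoA was measured by LC-MS/MS MRM. % inhibition was taken relative to DMSO and 200 µM INH-NADP adduct controls.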
# [6] = test system: Mycobacterium tuberculosis; assay: Non-competitive inhibition of Mycobacterium tuberculosis MabA expressed in Escherichia coli BL21 (DE3) assessed as reduction in HBCoA formation using AcAcCoA as substrate preincubated for 30 mins followed by substrate and 50 to 500 uM NADPH addition and measured after 15 mins by LC-MS/MS analysis; settings: time 45.0 min
# In short: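 Dose-response MabA assay (400 nM enzyme, 50 μM AcAcCoA, 30 min preincubation at 22 °C, 15 min reaction, LC-MS/MS HBCoA/BCoA) run at NADPH 50 and 500 μM. Test compound was tested at 8 points, 3-fold from 1 mM to 0.46 μM. INH-NADP adduct was tested from 200 μM to 0.09 μM. IC50s were compared between NADPH levels.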
# [7] = test system: Mycobacterium tuberculosis; assay: Inhibition of Mycobacterium tuberculosis His6-tagged MabA expressed in Escherichia coli BL21 (DE3) assessed as reduction in HBCoA formation up to 100 uM using AcAcCoA as substrate preincubated for 10 to 30 mins followed by substrate and NADPH addition and measured after 15 mins by LC-MS/MS analysis; settings: dose microM <=100, time 10-45 min
# [8] = Lipophilicity, logD of compound in octanol and PBS buffer at pH 7.4 incubated for 2 hrs under shaking condition by LC-MS/MS analysis; assay type: physicochemical
# In short: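 10 mM DMSO stock diluted 1:50 into 1/1 octanol/PBS pH 7.4, shaken 2 h at room temperature. Each phase was diluted in MeOH and quantified by LC-MS/MS MRM (ES−). LogD is the log of the octanol/PBS concentration ratio. Run in triplicate.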
# [9] = Solubility of compound in PBS buffer at pH 7.4 incubated for 24 hrs under shaking conditions by LC-MS/MS analysis; assay type: physicochemical
# In short: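 10 mM DMSO stock diluted 1:50 into PBS pH 7.4 or MeOH, in triplicate. Shaken 24 h at room temperature, centrifuged and filtered through 0.45 μm, then diluted in MeOH for LC-MS/MS MRM. Solubility is the PBS/MeOH signal-area ratio.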
Structure (SMILES),pIC50 [1],inhibition [5],other results
C/C=C/C=C/C(=O)Nc1c[nH]c(=O)[nH]c1=O,4.19,–,MIC90 [2]: > 300 µM
O=C(Nc1ccc(I)cc1C(=O)O)c1ccc(C(F)(F)F)cc1,4.16,–,Activity [3]: Active
O=C(O)c1ccccc1O [SALICYLIC ACID],–,–,MIC [4]: 33 µg/mL
O=C(O)c1cc(I)ccc1NC(=O)C1CC1,< 3.30,–,–
CC(C)(C)OC(=O)Nc1ccccc1C(=O)O,< 3.00,31%,–
CC(C)(C)OC(=O)Nc1cc2ccccc2cc1C(=O)O,3.51,100%,–
O=C(CCc1ccccc1)Nc1ccc(I)cc1C(=O)O,3.53,–,–
O=C(O)c1ccccc1 [BENZOIC ACID],–,–,MIC [4]: 33 µg/mL
O=C(Nc1ccc(I)cc1C(=O)O)OCc1ccccc1,4.04,100%,–
O=C(Nc1ccc(I)cc1C(=O)O)c1ccc(Cl)cc1Cl,3.90,–,–
O=C(Nc1ccc(I)cc1C(=O)O)c1ccc(OC(F)(F)F)cc1,4.08,–,Activity [3]: Active
O=C(O)c1cc2sccc2[nH]1,3.73,–,MIC90 [2]: > 300 µM
Cc1cccc(Nc2ccccc2C(=O)O)c1C [MEFENAMIC ACID],–,–,MIC [4]: 33 µg/mL
CC(C)(C)OC(=O)Nc1ccc(I)cc1C(=O)O,–,100%,inhibition [6]: Active; MIC90 [2]: 300 µM
O=C1Nc2ccc(Br)cc2C1=O,4.14,–,MIC90 [2]: > 300 µM
CC(C)(C)OC(=O)Nc1ccc(Cl)cc1C(=O)O,< 3.30,77%,–
COC(=O)c1cc(I)ccc1NC(=O)OC(C)(C)C,< 3.00,0%,–
Oc1cc(Cl)ccc1Oc1ccc(Cl)cc1Cl,–,–,inhibition [7]: inactive
CCc1cc(C(N)=S)ccn1 [ETHIONAMIDE],–,–,MIC [2]: 2 µg/mL
O=C(Nc1ccc(I)cc1C(=O)O)c1ccncc1,< 3.40,–,–
CN(C(=O)OC(C)(C)C)c1ccc(I)cc1C(=O)O,3.00,50%,–
CC(C)(C)OC(=O)Nc1ccc(Br)cc1C(=O)O,3.33,95%,–
CC(C)(C)OC(=O)Nc1ccc(-c2ccccc2)cc1C(=O)O,3.71,100%,–

Structure (SMILES),pIC50 [1],inhibition [5],other results
NNC(=O)c1ccncc1 [ISONIAZID],–,–,MIC [2]: 0.125 µg/mL
O=C(Nc1ccc(I)cc1C(=O)O)c1ccc(Cl)c(C(F)(F)F)c1,4.23,–,Activity [3]: Active
O=C(Cc1ccccc1)Nc1ccc(I)cc1C(=O)O,< 3.30,–,–
Cc1ccc(C(=O)Nc2ccc(I)cc2C(=O)O)cc1,4.02,–,–
O=C(Nc1ccc(I)cc1C(=O)O)c1cccc(Cl)c1,4.15,–,–
CC(C)(C)OC(=O)Nc1ccc(F)cc1C(=O)O,3.33,38%,–
CC1(C#CC(=O)O)CC1(Cl)Cl (stereo unspecified),4.60,–,MIC90 [2]: > 300 µM
O=C(CCCc1ccccc1)Nc1ccc(I)cc1C(=O)O,3.73,–,–
O=C1NC(=S)NC(=O)C1C/C=C/c1ccccc1,4.40,–,MIC90 [2]: > 300 µM
CO[C@H]1/C=C/O[C@@]2(C)Oc3c(C)c(O)c4c(O)c(c(/C=N/N5CCN(C)CC5)c(O)c4c3C2=O)NC(=O)/C(C)=C\C=C\[C@H](C)[C@H](O)[C@@H](C)[C@@H](O)[C@@H](C)[C@H](OC(C)=O)[C@@H]1C [RIFAMPIN],–,–,MIC [2]: 0.004 µg/mL
C=CCOC(=O)Nc1ccc(I)cc1C(=O)O,< 3.30,83%,–
CC(C)COC(=O)Nc1ccc(I)cc1C(=O)O,3.51,100%,–
O=C(Nc1ccc(I)cc1C(=O)O)c1ccccc1,3.84,–,–
O=C(Nc1ccc(I)cc1C(=O)O)c1ccc(Cl)cc1,4.28,–,–
O=C(O)c1cc(I)ccc1NC(=O)C1Cc2ccccc2C1,3.85,–,–
COc1ccc(NC(=O)OC(C)(C)C)c(C(=O)O)c1,< 3.00,31%,–
CC/C(C)=C1\OC(=O)[C@H](C)[C@H](O)[C@H](Cc2cccnc2)NC(=O)[C@@H](NC(=O)c2ncccc2O)[C@@H](C)OC1=O,–,–,inhibition [7]: inactive
O=C(Nc1ccc(I)cc1C(=O)O)c1ccc(Cl)c(Cl)c1,4.42,–,logD at 2 h [8]: 3.4; solubility thermodynamic at 24 h [9]: > 200 µM; MIC90 [2]: 300 µM
CC(=O)Oc1ccccc1C(=O)O [ASPIRIN],–,–,MIC [4]: 33 µg/mL
O=C(Nc1ccc(I)cc1C(=O)O)c1ccc(Cl)nc1,3.83,–,–
O=C(O)c1cc(I)ccc1NC(=O)C1CCc2ccccc2C1 (stereo unspecified),3.96,–,–
CC(C)(C)OC(=O)Nc1ccc(Oc2ccccc2)cc1C(=O)O,3.61,100%,–

# Source: ChEMBL document CHEMBL4765348, “Discovery of the first Mycobacterium tuberculosis MabA (FabG1) inhibitors through a fragment-based screening” (Eur J Med Chem, 2020)
